Experimental data from the EternaBench riboswitch data.

Test system: MS2 coat protein
Test: apparent Kd, MS2 coat protein; higher = weaker binding; RNA-MaP array; FMN 200 µM where present
How it was run: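 Stalled E. coli RNA polymerase produced the designs on Illumina sequencing-chip clusters. SNAP-549-labelled MS2 coat protein was added from 0.7 or 1.5 nM, doubling to 3 µM, without and then with constant ligand, in 100 mM Tris-HCl pH 7.5, 80 mM KCl, 4 mM MgCl2, BSA, DTT, yeast tRNA and Tween-20. The apparent Kd is the median of filtered per-cluster fits of green signal normalised to red-channel RNA signal and control-cluster median Fmax.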

[1] = designed as: OFF switch for flavin mononucleotide, no ligand
[2] = ligand present: flavin mononucleotide, designed as: OFF switch for flavin mononucleotide
[3] = designed as: ON switch for flavin mononucleotide, no ligand
[4] = ligand present: flavin mononucleotide, designed as: ON switch for flavin mononucleotide

| Sequence | apparent Kd [1] | apparent Kd [2] | apparent Kd [3] | apparent Kd [4] |
| --- | --- | --- | --- | --- |
| CGCUGGUGAGGAUAUGGGUGUGGUUACAUGAGGAUCACCCAUGUGGUGUCGCGCGUGGGUCCAGAAGGCGCGGGUG | 246 nM | 170 nM | – | – |
| CGCUGUAACGCAGGAUAUGCAUUGGAUUACAAUGCAGAAGGGCGAUUACAUGAGGAUCACCCAUGUGUAAACAGUGAAGAAGAG | – | – | 220 nM | 41.2 nM |
| CGGAGGUCAGGAUAUGCAUGGCGGGACUUGCGUCGUGGCGUGCAGAAGGGACAUGAGGAUCACCCAUGUGGAGG | 155 nM | 267 nM | – | – |
| CGGAUGUCAGGAUAUCGUGCAUACAACGAAAGUUCUAUGUGCGAGAAGGGACAUGAGGAUCACCCAUGUUACGG | 252 nM | 588 nM | – | – |
| CGGCAAAGGAAGGAUAUGCUAGACGAAAGUCUAGCAGAAGGUCCUACAUGAGGAUCACCCAUGUGUCCUAGCCG | 45.4 nM | 55.1 nM | – | – |
| CGGCACCAAGGAUAUACAUGAGGAUCACCCAUGUUUUUUGGGCCCUUAAAAUCUACGUGUAGAAGGUGGGUCGA | 49.9 nM | 56.9 nM | – | – |
| CGGCGCUGUUGAGAGGAUAUGCGGUGAUGGACAUGAGGAUCACCCAUGUUAGCGAUAGCAUUACGGUAGAAGGCUCUACAGCUGC | – | – | 17.9 nM | 14.1 nM |
| CGGCUCUCAGGAUAUACCUCGGGUGGCCAACUGUUUCGUUUACAUGAGGAUCACCCAUGUAGAAGGGAGGGCAA | 49.7 nM | 27 nM | – | – |
| CGGGAGAGAGGAUAUGGUGGACAUCACAUGAGGAUCACCCAUGUCUCGAGUGCUCCGUCACCAGAAGGCUCCGUUU | 109 nM | 78.7 nM | – | – |
| CGGGCUGCUGUGAGGAUAUGCCUGUGGGUGCGUGGGUAGAAGGCACAUGAGGAUCACCCAUGUCCUGCAGCUCG | – | 717 nM | – | – |
| CGGGUCUGAGGAUAUCCAUCCUCAUACAUGAGGAUCACCCAUGUUCACCCUUGGGUUCCCGGAGAAGGCAGUUUUC | 153 nM | 177 nM | – | – |
| CGGGUGGUCCUCCGGGAUUGGACACAGGAUAUCCGCGAAAACAUGAGGAUCACCCAUGUAUAUGAGGAGAAGGGUGGACGAAGA | – | – | 56.2 nM | 15.6 nM |
| CGGUCGAUAUCAGGAUAUCGAUUAAUUACAUGAGGAUCACCCAUGUUGACAAGGAAUAUAACAUGCGAGAAGGGAUUACGAUCG | – | – | 10.1 nM | 8.45 nM |
| CGGUCGAUGUAAGGAUAUCGACUGGAAUACAGUCGAGAAGGUACAUGAGGAUCACCCAUGUAAUCCUAAUAAUAAUAACGACCG | 11.1 nM | 17.4 nM | – | – |
| CGGUGCUGAGGAUAUACAUGAGGAUCACCCAUGUGUUCCGGCUAGCUGACUGGCGCUUGUAGAAGGCAGUACUG | 17.3 nM | 101 nM | – | – |
| CGUAACUGCAUAGGAUAUUGUUACAUGAGGAUCACCCAUGUUUUUCGGAUUAUUUAUCUACUUAGCAAGAAGGAUGGAGUUACG | – | – | 6.82 nM | 4.74 nM |
| CGUAGGAUCCAGAAGGCAUGAACAUGAGGAUCACCCAUGUCAAUAGACAUGAGGAUAUGGAUCCUACGAAAAGUGCGAAAGCAC | – | – | 31.8 nM | 5.94 nM |
| CGUAGGAUGCAGAAGGCAUGAACAUGAGGAUCACCCAUGUCAAAAGACAUGAGGAUAUGCAUCCUACGAAAAGUGCGAAAGCAC | – | – | 17.5 nM | 5.6 nM |
| CGUCUAUGCUAGAAGGCAUGAAACAUGAGGAUCACCCAUGUCAAAGACAUGAGGAUAUAGCAUAGACGAAAAGUGCGAAAGCAC | – | – | 4.43 nM | 3.26 nM |
| CGUGAACAUGAGGAUCACCCAUGUGAAAAACAUAGAGGAUAUGUCACGUGAGUGUAAAAGACAGAAGGCUAUCGUG | – | – | 85.4 nM | 43 nM |
| CGUGCAAGUGUAGGAUAUGGUUAUCUAUGUCUAGUUACUAGACAUAGAUAACCAGAAGGACAUGAGGAUCACCCAUGUAGCACG | 7.5 nM | 17.6 nM | – | – |

| Sequence | apparent Kd [1] | apparent Kd [2] | apparent Kd [3] | apparent Kd [4] |
| --- | --- | --- | --- | --- |
| CGUGCGUAUGUGAGGAUAUGCUGGUCCUUGGAUCAGCAGAAGGCACAUGAGGAUCACCCAUGUGGUGUCGUACC | 262 nM | 44.1 nM | – | – |
| CGUGCGUAUGUGAGGAUAUGCUGGUCCUUGGAUCGGCAGAAGGCACAUGAGGAUCACCCAUGUGGUGUCGUUCC | 42.8 nM | 274 nM | – | – |
| CGUGCUAUGUAGAAGGCAGAUCUGAUUCAGAUCUGAGGAUAUACAUGAGGAUCACCCAUGUUAUGCACCAGCACGAGAGUGCAC | – | 11.5 nM | – | – |
| CGUGUCAUCGAGAAGGCCUCAACAUGAGGAUCACCCAUGUUGUAAUAUGGGAGGAUAUCGAUGAUACAGCUACGUUUCGUAGCA | – | – | 21.1 nM | 6.03 nM |
| CGUGUCAUCGAGAAGGCCUCAACAUGAGGAUCACCCAUGUUGUAAUAUGGGAGGAUAUCGAUGAUACAGCUACGUUUCGUAGCC | – | – | 19.5 nM | 6.48 nM |
| CGUGUCGCAUGAGGAUAUGGUCAGCUUUGCUGACCAGAAGGCAUGUCAAUAGACAUGAGGAUCACCCAUGUAGUUAAGACACGA | – | – | 592 nM | 39.8 nM |
| CGUGUGUCAGGAUAUUAGUAGUGUGUGGAUACAUAUAUUGCUGAGAAGGGACAUGAGGAUCACCCAUGUAUACG | 46.9 nM | 169 nM | – | – |
| CGUUAAUCCUAGGAUAUGCUAGACGAAAGUCUAGCAGAAGGAGGAACAUGAGGAUCACCCAUGUGUCCUAAACG | 16.8 nM | 26.7 nM | – | – |
| CGUUCACAUGAGGAUCACCCAUGUCAGAUUUGGUCAGGAUAUGGUCGGCUUCCGCUAUUGCCAGAAGGGACUGUUG | – | – | 30.5 nM | 23.9 nM |
| CGUUGGUCAGGAUAUGGUGGGCUGGUCGCGCGGCCGGGUGGCUAGAAGGGACAUGAGGAUCACCCAUGUACGGC | 21.5 nM | 40.5 nM | – | – |
| CGUUUAUUUAUGGGUUUAGAUUAUGAGGAUAUCAUUUUUUUAUACAUGAGGAUCACCCAUGUUACUGAGAAGGCAUAAUUAACG | – | – | 16.4 nM | 7.09 nM |
| CUAAUGUGAGGAUAUGGUGUUGAUCACAGGAAGGAGAUUCUCCAGAAGGCACAUGAGGAUCACCCAUGUAGUGA | 163 nM | 142 nM | – | – |
| CUAUAGAUAUCAGGAUAUCUAUUUCCAACAUGAGGAUCACCCAUGUUGAGGAUCACCCAUGUAAAGGAGAAGGGAUAUCUAUAG | – | – | 69.1 nM | 16.4 nM |
| CUAUAUAUAUGAGGAUAUCUAUAUCCAACAUGAGGAUCACCCAUGUUGAGGAUCACCCAUGUAAAGGAGAAGGCAUAUAUAUAG | – | – | 43.2 nM | 14.9 nM |
| CUAUCGAGGUAACUCGCUAUCACACCAGAAGGGACGGAGGCACAUGAGGAUCACCCAUGUCCUAGUCAGGAUAUGGGUGAGUAG | – | – | 17.6 nM | 5.07 nM |
| CUAUGAACGAUAGGAUAUACUGAGGUUGAGUGGGUAGAAGGAUCGAUAGUGUAGAAGACAUGAGGAUCACCCAUGUUAUGGAUU | – | – | 505 nM | 318 nM |
| CUAUGAAGAAUAGGAUAUUCGAUCAAAAGGAUAGAAGAAGGGUUACAUGAGGAUCACCCAUGUAUGCACAUGAGGAUCCCUUAG | 188 nM | 196 nM | – | – |
| CUAUUACGAGGAUAUGAUUUAAAUAACAUGAGGAUCACCCAUGUUUUUACGUUAUUAUGUUCAGAAGGCGUAUUGU | 26.5 nM | 19.4 nM | – | – |
| CUAUUAUUGAUCCAUUUUUUCAACAUGAGGAUCACCCAUGUGCAGGAUAUCGUGAUUAUUAUCAACGAGAAGGGCAGAUUCACG | 59.3 nM | 178 nM | – | – |
| CUCAUGAGAGGAUAUACAUGAGGAUCACCCAUGUGGUCAUCUCCUCGGGCUCCAUUACGUAGAAGGCUCAUUUG | 41.4 nM | 88.4 nM | – | – |
| CUCAUGUAAGGAUAUCAGUAGUAAAAAAAUAAAAUUACUACUGAGAAGGUACAUGAGGAUCACCCAUGUCCUGG | 33.3 nM | 17.9 nM | – | – |
